Columns and labels:
Mus musculus [1] = experiment: Anti-morphine activity against morphine-induced Straub''s tail reaction in mice expressed as % inhibition at 25 mg/kg peroral administration; type: functional; conditions: route oral
Outline: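 Six mice per group received test compounds orally 1 h before morphine (20 mg/kg ip). Straub's tail reaction was scored as the index of morphine's CNS stimulant action.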

Mus musculus [2] = experiment: Anti-fighting potency against foot shock induced fighting behavior in mice expressed as % inhibition at 25 mg/kg peroral administration; type: functional; conditions: route oral
Mus musculus [3] = experiment: Antifighting potency against the foot shock induced fighting behavior in mice on peroral administration; type: functional; conditions: po
Mus musculus [4] = experiment: Anti-morphine activity against the morphine-induced Straub's tail reaction in mice on peroral administration; type: functional; conditions: po
Outline: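 Mice, six per group, dosed orally with test compound 1 h before morphine (20 mg/kg ip); Straub's tail reaction scored as index of morphine CNS stimulation.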

Mus musculus [5] = experiment: Evaluated for hypothermic activity in mice at 30 mg/kgo n peroral administration; type: functional; conditions: dose 30 mg/kg; route oral
Outline: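 Six mice per group were dosed orally 1 h before testing. Rectal temperature was read with an electronic thermometer. Results are given as degrees of hypothermia (Δt °C) versus an untreated group.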

[6] = Toxicity on peroral administration to mice; type: organism-based; conditions: mouse, in vivo, po
Outline: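 Oral dosing to mice, eight per group; LD50 calculated by Litchfield-Wilcoxon method.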

Rattus norvegicus [7] = experiment: Evaluated for neuroleptic-like property using anti-methamphetamine test in rats on peroral administration; type: functional; conditions: po
Outline: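 Groups of six rats were dosed orally, then given methamphetamine 5 mg/kg ip 1 h later. Stereotypy was scored 0–4: sleep/eyes closed 0, motionless/eyes open 1, moving around cage 2, sniffing 3, continuous licking or gnawing 4. ED50 was the dose halving mean score versus controls, with 95% confidence limits.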

Mus musculus [8] = experiment: Cataleptogenic action in mice on peroral administration; type: functional; conditions: po
Outline: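 Six mice per group were dosed orally 1 h before testing. Forepaws were placed on a horizontal steel bar to force an abnormal posture. Holding the posture over 30 s counted as catalepsy. ED50 was the dose giving catalepsy in 50% of animals, with 95% confidence limits.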

[9] = Ratio of muscle relaxant action to antifighting effect; type: functional
Outline: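 Muscle relaxation was measured by traction test in mice (eight per group), 1 h after oral dosing. Forepaws were placed on a horizontal wire bar 30 cm high. Failure to bring the hind feet onto the wire within 5 s counted as relaxation. This action was set in ratio with the antifighting effect.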

Rattus norvegicus [10] = experiment: Evaluated for neuroleptic-like property using open-field test in rats(increase in ambulation at 3 to 20 mg/kg on peroral administration; value may range from 7.3 to 13.9; type: functional; conditions: dose mg/kg 3-20, route oral

SMILES | inhibition in vivo at 25 mg/kg (Mus musculus [1]) | inhibition in vivo at 25 mg/kg (Mus musculus [2]) | further results
COc1cc2c(cc1OCCCN1CCN(c3ccccc3)CC1)CCC2 | 65% | 50% | 
O=[N+]([O-])c1ccc(N2CCN(CCCOc3ccc4c(c3)CCC4)CC2)cc1 | 26% | 0% | 
Fc1ccc(N2CCN(CCCOc3cccc4c3CCC4)CC2)cc1 | 25% | 5% | 
Oc1cc2c(cc1OCCCN1CCN(c3ccccc3)CC1)CCC2 | 0% | 17% | 
c1ccc(N2CCN(CCCCCOc3ccc4c(c3)CCC4)CC2)cc1 | 25% | 27% | 
Clc1ccccc1N1CCN(CCCOc2ccc3c(c2)CCC3)CC1 | 42% | 40% | 
Fc1cc2c(cc1OCCCCN1CCN(c3ccccc3)CC1)CCC2 | 79% | 33% | 
Cl.Cl.Cl.Clc1ccccc1N1CCN(CCCCOc2ccc3c(c2)CCC3)CC1 | 42% | 85% | ED50 (Mus musculus [3]): 14.5 mg/kg; ED50 (Mus musculus [4]): 30 mg/kg
O=[N+]([O-])c1cc2c(cc1OCCCN1CCN(c3ccccc3)CC1)CCC2 | 24% | 67% | 
CCC1CCc2ccc(OCCCN3CCN(c4ccc(F)cc4)CC3)cc21 (centres undefined) | 44% | 67% | 
Cc1cc2c(cc1OCCCN1CCN(c3ccc(F)cc3)CC1)CCC2 | 31% | 50% | 
COc1cc2c(cc1OCCCN1CCN(c3cccc(Cl)c3)CC1)CCC2.Cl.Cl.Cl | 98% | 67% | ED50 (Mus musculus [3]): 15.9 mg/kg; ED50 (Mus musculus [4]): 11.3 mg/kg
Fc1cccc(N2CCN(CCCCOc3ccc4c(c3)CCC4)CC2)c1 | 17% | 15% | 
Clc1cc(Cl)cc(N2CCN(CCCOc3ccc4c(c3)CCC4)CC2)c1 | 0% | 0% | 
Fc1ccc(N2CCN(CCOc3ccc4c(c3)CCC4)CC2)cc1 | 0% | 40% | 
Fc1ccc(N2CCN(CCCOc3cc4c(cc3F)CCC4)CC2)cc1 | 97% | 100% | 
Clc1ccc(N2CCN(CCCOc3cc4c(cc3Cl)CCC4)CC2)cc1 | 36% | 33% | 
O=[N+]([O-])c1cc2c(cc1OCCCN1CCN(c3ccc(F)cc3)CC1)CCC2 | 28% | 58% | 
O=[N+]([O-])c1ccccc1N1CCN(CCCOc2ccc3c(c2)CCC3)CC1 | 43% | 8% | 
COc1ccccc1N1CCN(CCCCOc2ccc3c(c2)CCC3)CC1 | 42% | 33% | 
Fc1ccc(N2CCN(CCCOc3ccc4c(c3)C(c3ccccc3)CC4)CC2)cc1 (centres undefined) | 32% | 17% | 
COc1cc2c(cc1OCCCN1CCN(c3ccc(F)cc3)CC1)CCC2 | 100% | 100% | 
CC(=O)c1ccc(N2CCN(CCCOc3ccc4c(c3)CCC4)CC2)cc1 | 0% | 13% | 
Cl.Cl.Fc1cc2c(cc1OCCCN1CCN(c3ccccc3)CC1)CCC2 | 89% | 100% | Delta t (Mus musculus [5]): -2.9 °C; LD50 [6]: > 2000 mg/kg; ED50 (Rattus norvegicus [7]): > 100 mg/kg; ED50 (Mus musculus [8]): > 100 mg/kg; Ratio [9]: 5; ED50 (Rattus norvegicus [10]): 9.3 mg/kg
COc1ccc(N2CCN(CCCOc3ccc4c(c3)CCC4)CC2)cc1 | 37% | 60% | 
Clc1ccc(N2CCN(CCCOc3ccc4c(c3)CCC4)CC2)cc1 | 58% | 43% | 
Fc1cccc(N2CCN(CCCOc3ccc4c(c3)CCC4)CC2)c1 | 42% | 19% | 
